Our source for the ILS, Average weight and Weight change values is ChEMBL document CHEMBL1122008, “Lipophilic 5'-(alkyl phosphate) esters of 1-beta-D-arabinofuranosylcytosine and its N4-acyl and 2,2'-anhydro-3'-O-acyl derivatives as potential prodrugs” (1982).

What all share (type): functional
In test [1] the test system is Mus musculus. The experiment in a line: Antitumor activity against L1210 leukemia in mice (Percent increase in life span.) at the dose of 240 mg/kg (mice surviving 20 or more days). An outline of the steps: (§1)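 Male B6D2F1J mice, groups of 5–9, inoculated ip with 10^5 L1210 cells on day 0. Dosing starts day 1 on a qd×5 or q4d(2,6) schedule. Vehicles are sterile water, pH 7.4 0.05 M potassium phosphate buffer, or 0.4% Tween 80/0.5% CMC/0.9% benzyl alcohol/0.9% saline. %ILS = (T/C − 1)×100 from median survival. Weights taken days 1 and 7.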

Test [2] relates to Mus musculus. In words: Antitumor activity against L1210 leukemia in mice (Average weight per mouse on day 1.) at the dose of 180 mg/kg. A digest of the protocol: (§2)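 Male B6D2F1J mice (5–9 per group) received 10^5 L1210 cells i.p. on day 0 and drug from day 1, given qd×5 or q4d(2,6). Vehicles were sterile water, 0.05 M potassium phosphate pH 7.4, or 0.4% Tween 80/0.5% CMC/0.9% benzyl alcohol/0.9% saline. Read-out is average body weight per mouse (g) on day 1.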

For test [3], the system named is Mus musculus. In words: Antitumor activity against L1210 leukemia in mice (Average weight per mouse on day 1.) at the dose of 240 mg/kg. A digest of the protocol:
as §2

Test [4] relates to Mus musculus. The experiment in a line: Antitumor activity against L1210 leukemia in mice (Percent increase in life span.) at the dose of 180 mg/kg (mice surviving 20 or more days). A digest of the protocol: as §1
Test [5] concerns Mus musculus. In words: Antitumor activity against L1210 leukemia in mice (Average 7-day weight change (%)) at the dose of 180 mg/kg. An outline of the steps: (§3)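 Male B6D2F1J mice, groups of five to nine, inoculated ip with 10^5 L1210 cells on day 0. Drug treatment started day 1 on qd×5 or q4d(2,6) schedule. Vehicles: ara-C in sterile water; the n-butyl phosphate ester in 0.05 M pH 7.4 potassium phosphate buffer; others as suspensions in 0.4% Tween 80/0.5% low-density CMC/0.9% benzyl alcohol/0.9% saline. Mice weighed days 1 and 7; 7-day weight change given as g/mouse and %.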

The test system of test [6] is Mus musculus. In words: Antitumor activity against L1210 leukemia in mice (Average 7-day weight change (%)) at the dose of 240 mg/kg. A digest of the protocol:
as §3

Test [7] concerns Mus musculus. In words: Antitumor activity against L1210 leukemia in mice (Average 7-day weight change) at the dose of 180 mg/kg. An outline of the steps:
as §3

Test [8] deals with Mus musculus. The experiment in a line: Antitumor activity against L1210 leukemia in mice (Average 7-day weight change) at the dose of 240 mg/kg. A digest of the protocol:
as §3

`CCCCCCCCCCCCCC(=O)O[C@H]1[C@@H]2Oc3nc(=N)ccn3[C@@H]2O[C@@H]1COP(=O)(O)OCCCC` came in with an increase in lifespan (ILS) at 240 mg/kg in test [1] of 112%. For the same compound, the Average weight in test [2] was found to be 23.2 g mouse-1; in test [3] it was 23.4 g mouse-1. This compound also gave an ILS at 180 mg/kg in test [4] of 100%. Further, the Weight change is -11% in test [5], -17% in test [6], -2.6 g mouse-1 in test [7] and -4 g mouse-1 in test [8].

In general, ILS refers to the gain in survival time of treated over control animals, in per cent. Lower therefore signals little gain in survival.
